A short description of this data set: Toxicity liver stage against HepG2, at 10uM. Conditions: human, HepG2-A16-CD81EGFP cells; read-out: INHIBITION
Type of data set: cell-based. More on the design: test concentration 10 uM, cell line HepG2-A16-CD81EGFP. The method, boiled down: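 Uninfected HepG2-A16-CD81EGFP cells, 3 × 10^3 per well, 1536-well, plated on prespotted compound at 10 μM final, parasite-free screening media added to match infected plates; puromycin 10 μM positive, DMSO 0.5% negative; run in parallel with 48 h PbLuc assay at 37 °C, 5% CO2; viability by CellTiter-Glo luminescence, normalized to controls.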

As to `O=C(c1cccnc1)N1CCn2cc(CN3CCCC3)nc2C1`, the cytotoxicity at 10 µM is -74.8%.

Regarding `Cc1noc([C@@H]2C[C@@H]3CCN(c4nnc(C)s4)C[C@H]3O2)n1`, the cytotoxicity at 10 µM came to 5.35%.

Regarding `CN1CCC(Nc2cc(Cl)ccc2OCC(F)(F)F)C1=O` (centres undefined), the cytotoxicity at 10 µM is -2.71%.

With `CN(Cc1nnc(C2CC2)o1)CC1CCCN1c1cccnn1` (centres undefined), the cytotoxicity at 10 µM is -6.54%.

For `COc1c(F)cccc1C(=O)N(C)Cc1nc(-c2ccccn2)no1`, the cytotoxicity at 10 µM is -1.51%.

Turning to `CC(=O)c1ccc(OCC(=O)NS(=O)(=O)c2ccc(C)s2)cc1`, the cytotoxicity at 10 µM was -8.9%.

For `Cc1cc(N2CCC(N(C)C(=O)c3ccc(C#N)cc3)CC2)nc(C)n1`, the cytotoxicity at 10 µM was 26.7%.

Regarding `O=C(c1n[nH]cc1Cl)N1CCCC(n2nnc3cc(F)ccc32)C1` (centres undefined), the cytotoxicity at 10 µM is -8.55%.

For `COc1ccc(C)cc1CCNS(=O)(=O)c1ccc2c(c1)CCC(=O)N2`, the cytotoxicity at 10 µM was -45.5%.

Consider `Cc1cccc(CO[C@@H]2C[C@H]3CN(C(=O)c4cnccn4)CCN3C2)n1`, for which the cytotoxicity at 10 µM was -1.79%.

On to `Cc1nc(CN(C)c2nc3c(cnn3C(C)(C)C)c(=O)[nH]2)cs1`, for which the cytotoxicity at 10 µM is -5.53%.

Turning to `CNCc1cnc(Nc2ccccc2)nc1`, the cytotoxicity at 10 µM is 1.38%.

Consider `CN(Cc1noc2c1CCCC2)C(=O)Cn1cnc2ccccc2c1=O`, for which the cytotoxicity at 10 µM was -52.4%.

As to `CCN(C(=O)CN1CCCC1c1ccc(F)cc1)c1ccccc1C` (centres undefined), the cytotoxicity at 10 µM is 5.42%.

Turning to `CC1CCN(C(=O)c2sccc2-n2cnnn2)CC1`, the cytotoxicity at 10 µM worked out at 9.33%.

With `COC(=O)c1ccc2ccn(CC3CCCN(C)C3)c(=O)c2c1` (centres undefined), the cytotoxicity at 10 µM was -16.1%.

On to `Cc1cncnc1C1CCN(C(=O)C2(C)CCCCN2C)CC1` (centres undefined), for which the cytotoxicity at 10 µM stood at 1.06%.

Turning to `CN(Cc1cnn(C)c1)C(=O)NCCc1ccc2c(c1)OCCO2`, the cytotoxicity at 10 µM was -15.4%.

Consider `CCS(=O)(=O)N1CCc2ccc(NC(=O)NC3CCCCC3)cc21`, for which the cytotoxicity at 10 µM is -4.56%.

On to `N#Cc1ccc(SCCCO)c(F)c1`, for which the cytotoxicity at 10 µM came out at 5.11%.

As for `CCN(CC1CCOC1)C(=O)NCc1nnc2n1CCC2` (centres undefined), the cytotoxicity at 10 µM amounted to 13.6%.

Take `CC1CCC2(CC1)NC(=O)c1cc(Br)ccc1-n1nnnc12` (centres undefined): the cytotoxicity at 10 µM worked out at 10.1%.

Turning to `CCc1ccc(CN2CCN(Cc3ncc[nH]3)[C@H]3CS(=O)(=O)C[C@H]32)nc1`, the cytotoxicity at 10 µM is -0.235%.

As to `CCn1nc(C)c2nnn(CC(=O)Nc3c(C)cccc3C)c(=O)c21`, the cytotoxicity at 10 µM is 5.22%.

Regarding `Cc1nc(CNC(=O)Nc2ccc3c(c2)CCCN3C)sc1C`, the cytotoxicity at 10 µM was -3.68%.

For the molecule `Cc1n[nH]c(C)c1C1CCCN1C(=O)NCC(=O)Nc1ccccc1` (centres undefined), the cytotoxicity at 10 µM amounted to 4.23%.

`O=S(=O)(c1ccccc1)N1CCN(CCn2ccnc2)CC1`: the cytotoxicity at 10 µM is -21.6%.

Turning to `COc1ccc([C@@H]2C[C@H](NC(C)=O)C[C@H](Cc3ccccc3)O2)cn1`, the cytotoxicity at 10 µM came to 5.46%.

Turning to `CNC(=O)[C@H]1C[C@@H]2CN(C(=O)c3ccoc3)C[C@@H]2N1S(C)(=O)=O`, the cytotoxicity at 10 µM is -3.88%.

Turning to `COc1ccc(-c2ccnc(N)c2)c(OC)c1`, the cytotoxicity at 10 µM worked out at 17.6%.

As to `Cc1cc(C2CCCN(CC(=O)N3CCCc4ccccc43)C2)n[nH]1` (centres undefined), the cytotoxicity at 10 µM was -4.14%.

As to `c1ccc(NCc2cn3c(n2)CN(Cc2cccs2)CC3)nc1`, the cytotoxicity at 10 µM turned out to be 5.22%.

Take `OCc1csc(N2CCCC(COc3cccc(F)c3)C2)n1` (centres undefined): the cytotoxicity at 10 µM was -0.176%.

With `Cn1cc(CN2CCC3(CC2)COC(COc2ccccn2)C3)cn1` (centres undefined), the cytotoxicity at 10 µM amounted to 0.719%.

For the molecule `O=C(N1CCCO1)[C@@]12CCO[C@@H]1CCN(Cc1ccc(F)cc1)C2`, the cytotoxicity at 10 µM was -6.1%.

Consider `c1ccc(OC2C[C@@H]3CN(Cc4cnccn4)C[C@@H]3C2)cc1` (some centres undefined), for which the cytotoxicity at 10 µM was -5.92%.

As to `CCOC(=O)C1CN(C(=O)COC)Cc2ncn(CC)c21` (centres undefined), the cytotoxicity at 10 µM was determined as 6.01%.

As to `Cc1cnc(N2CC[C@@H]3O[C@@H](COCc4ccccn4)CC[C@@H]32)nc1`, the cytotoxicity at 10 µM is -88.3%.

On to `Cc1nccn1-c1ccc(C(=O)NCC(F)(F)F)nn1`, for which the cytotoxicity at 10 µM was -2.35%.

As to `COC[C@@]12CCO[C@@H]1CCN(C(=O)Cc1cccc(F)c1)C2`, the cytotoxicity at 10 µM is -8.95%.

In the case of `O=C(CCN1CCCCO1)N1CCC(CO)(CCc2ccccc2)CC1`, the cytotoxicity at 10 µM was 9.71%.

For the molecule `O=C(c1ccccn1)N1CCC(S(=O)(=O)c2ccccc2)C1` (centres undefined), the cytotoxicity at 10 µM is 3.26%.

With `COc1ccc(CN(C)c2ncc(S(N)(=O)=O)s2)c(OC)c1`, the cytotoxicity at 10 µM was -2.03%.

`CNc1cc(CNC(=O)c2ccccn2)nc(-c2ccncc2)n1`: the cytotoxicity at 10 µM was -2.63%.

With `CCS(=O)(=O)N1CCC2(CC1)CC(CC(=O)NC1CC1)c1ccccc12` (centres undefined), the cytotoxicity at 10 µM was -1.72%.

Consider `Cc1noc(C)c1-c1n[nH]c2c1CN(S(=O)(=O)c1cccs1)CC2`, for which the cytotoxicity at 10 µM was -12.1%.

Regarding `CCc1n[nH]c(C2CN(C(=O)CCc3cscn3)CCO2)n1` (centres undefined), the cytotoxicity at 10 µM is -8.42%.

Regarding `Cc1ccc(C)c(N2CCN(CC3(O)CCNC3)CC2)c1` (centres undefined), the cytotoxicity at 10 µM was -5.83%.

As to `CC(C)(C)n1cc(CNc2ccc(CNS(C)(=O)=O)cc2)cn1`, the cytotoxicity at 10 µM stood at 16.1%.

Regarding `CCNc1cc2c(nn1)CCN(C(=O)c1cccc3c1OCO3)C2`, the cytotoxicity at 10 µM was -9.88%.

On to `COCc1nc2cc(NCc3ccc(CO)o3)ccc2o1`, for which the cytotoxicity at 10 µM was -16.2%.

`CCC(=O)N1CCc2[nH]cnc2C12CCN(C(=O)CCS(C)(=O)=O)CC2`: the cytotoxicity at 10 µM was -14.4%.

Turning to `CCc1nnc(CN2CCCN(C(=O)c3ccccn3)CC2)o1`, the cytotoxicity at 10 µM is -5.56%.

In the case of `O=C(NC[C@H]1C[C@@H]2CCN1C[C@@H]2CN1CCCC1)c1ccco1`, the cytotoxicity at 10 µM was -3.84%.

In the case of `CC(C(=O)NCc1ccnc(N2CCCCCC2)c1)n1cccn1` (centres undefined), the cytotoxicity at 10 µM was -15.8%.

As to `CCC(C)Oc1ccc(CNCCNS(C)(=O)=O)cc1Cl` (centres undefined), the cytotoxicity at 10 µM is -6.78%.

For the molecule `CN(C)S(=O)(=O)N1CCC2(CC1)CC(OCC1CC1)CO2` (centres undefined), the cytotoxicity at 10 µM is -2.37%.

`COc1ccc(CN2C[C@@H]3CCCO[C@@H]3[C@H](NC(=O)CC3CC3)C2)cc1`: the cytotoxicity at 10 µM was found to be 25.3%.

As to `CC(=O)N1C[C@@H]2CN(S(=O)(=O)C3CC3)CCO[C@@H]2C1`, the cytotoxicity at 10 µM was -107%.

Regarding `CCN(CC)CCCC(C)NC(=O)c1ccccc1-n1cccn1` (centres undefined), the cytotoxicity at 10 µM is 15.9%.

For the molecule `CCc1nc(CN2CCCC(NCc3cnn(C(C)(C)C)c3)C2)no1` (centres undefined), the cytotoxicity at 10 µM was -6.77%.

With `Cc1nccc(N2C[C@@H](CN3CCCC3)[C@@H](CO)C2)n1`, the cytotoxicity at 10 µM was -3%.

For `CCn1nc(C)c(CN(Cc2ccccn2)Cc2ccccc2Cl)c1C`, the cytotoxicity at 10 µM is 5.17%.

Take `Cc1nc(C2CCCN(C(=O)c3csc(C)n3)C2)no1` (centres undefined): the cytotoxicity at 10 µM was determined as 7.04%.

Regarding `O=C(C1CCCO1)N1C[C@@H]2CCN(c3cnccn3)C[C@@H]2C1` (some centres undefined), the cytotoxicity at 10 µM was -0.832%.

For `Cc1cc(C)n2nc(CC(=O)N[C@H]3C[C@H]4CN(C)CCN4C3)nc2n1`, the cytotoxicity at 10 µM is -2.9%.

For the molecule `Cc1nn(C)c2c(NCCCn3cccn3)ncnc12`, the cytotoxicity at 10 µM was -0.472%.

`CC(=O)N1CCCCC[C@@H]2[C@@H]1[C@H](c1cccc(F)c1)CN2C(C)=O`: the cytotoxicity at 10 µM came out at 5.21%.

Consider `CCc1ocnc1C(=O)N1CCC2(CC1)OCC(C)O2` (centres undefined), for which the cytotoxicity at 10 µM was determined as 4.44%.

For `O=S(=O)(N1CCOCC1)N1CCOC(CCCc2ccccc2)C1` (centres undefined), the cytotoxicity at 10 µM was -8.79%.

In the case of `CCOCc1cncc2c1CCN(S(=O)(=O)c1ccc(C)cc1)C2`, the cytotoxicity at 10 µM came out at 11.2%.

For the molecule `CC1CN(c2ccc(CNC(=O)NCc3ccoc3)cn2)CCO1` (centres undefined), the cytotoxicity at 10 µM is 4.38%.

Take `COc1ncnc(N)c1CNCCc1ccccc1`: the cytotoxicity at 10 µM was -3.15%.

As to `CC(C)NC(=O)N1CCC2(CC(=O)N(c3ccsc3)C2)C1` (centres undefined), the cytotoxicity at 10 µM is -7.99%.

`Cc1cc(C(=O)N2CCC3(CC2)COCCN(c2cccnc2)C3)[nH]n1`: the cytotoxicity at 10 µM was -2.66%.

With `CC(C)(C)OC(=O)N1CCCN1C(=O)c1cccc(F)c1F`, the cytotoxicity at 10 µM was -10.3%.

Consider `N#Cc1ccnc(N2CCC(c3nccn3Cc3cscn3)CC2)c1`, for which the cytotoxicity at 10 µM is -12.4%.

With `CN(C)c1ccc(C(CNS(=O)(=O)c2cccs2)N2CCCC2)cc1` (centres undefined), the cytotoxicity at 10 µM was determined as 2.31%.

`COc1c(Br)cccc1CCNC(=O)c1ccon1`: the cytotoxicity at 10 µM was -2.88%.

On to `CC(C)Nc1nc2c(cc1C(=O)NCC1CC1)CCN(S(C)(=O)=O)CC2`, for which the cytotoxicity at 10 µM is -1.48%.

In the case of `COc1cccc(CC2CN(C3CCC3)CCO2)c1` (centres undefined), the cytotoxicity at 10 µM turned out to be 0.388%.

`O=C(c1ccoc1)N1CCC(NCc2ccccc2-n2ccnc2)CC1`: the cytotoxicity at 10 µM is 5.89%.

As to `CCCN(C)C(=O)Nc1ccc(C(=O)NCCC(=O)OC)cc1`, the cytotoxicity at 10 µM came out at 6.62%.

For the molecule `CCOc1ncccc1NC(=O)C1CCS(=O)(=O)C1` (centres undefined), the cytotoxicity at 10 µM was -16.7%.

Turning to `Cn1cc(CCC(=O)N2C[C@H]3CC[C@@H](C2)N(Cc2ccccn2)C3)cn1`, the cytotoxicity at 10 µM was -1.95%.

Take `c1cncc(CN2CCc3ncnc(C4CC4)c3CC2)c1`: the cytotoxicity at 10 µM is -129%.

Consider `Cc1cccc(CN2CCC3(CCCN(C(=O)c4ccoc4)C3)C2=O)n1` (centres undefined), for which the cytotoxicity at 10 µM was 3.19%.

`O=C(CNc1ccc(OC2CCOC2)cc1)NCc1ccco1` (centres undefined): the cytotoxicity at 10 µM was 5.03%.

As for `CN(C)C(=O)CN1CCCC(CCCc2ccccn2)(C(N)=O)C1` (centres undefined), the cytotoxicity at 10 µM is -23.2%.

For the molecule `CCCc1noc(CCC(=O)N2CCN(C)CC2c2ccccc2)n1` (centres undefined), the cytotoxicity at 10 µM was -7.47%.

Take `Cc1ccc(-c2cn(C3CCN(C(=O)[C@H]4CCCO4)CC3)nn2)cc1`: the cytotoxicity at 10 µM was -8.93%.

Regarding `Cc1ccc(C(=O)NCCCNS(C)(=O)=O)cc1-n1cccc1`, the cytotoxicity at 10 µM was -10%.

With `CC(C)NC(=O)[C@@H]1C[C@H](N)CN1C(=O)c1cc2ccccc2[nH]c1=O`, the cytotoxicity at 10 µM worked out at 10.3%.

On to `O=C(Cc1cccs1)NC1(C(=O)NCC2CC2)CCCC1`, for which the cytotoxicity at 10 µM turned out to be 4.19%.
